Columns and labels:
Conditions in all cases: in vivo
[1] = Drug metabolism in Sprague-Dawley rat urine at 15.6 uCi, ip using benzene-methanol at 8:2 ratio TLC system II; format: ADME, organism-based
Summary of the method: (§1)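 Urine from two rats (250 g) given 300 mg/kg (15.6 µCi) ip was examined by TLC, directly and before/after enzymatic hydrolysis (pH 5.8, 37°, 72 h). Standards were located by fluorescence quenching. Radioactivity was measured by scintillation counting of 0.5-cm silica gel strips scraped from the plates.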

[2] = Drug excretion in Sprague-Dawley rat assessed as radioactivity in urine at 1.71 uCi, ip measured on day 7; format: ADME, organism-based
Summary of the method: (§2)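 Three male rats (250 ± 10 g), each in its own metabolic cage with diet and water ad libitum, given 40 mg/kg ³H-labelled drug (1.71 µCi) ip as 1 ml aqueous 0.26% Tween 80 suspension. Urine and feces collected at 11 h, then daily for 13 days. Feces air-dried, powdered, oxidized and counted. Tissues assayed after sacrifice on day 14.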

[3] = Drug excretion in Sprague-Dawley rat assessed as total radioactivity in feces at 1.71 uCi, ip; format: ADME; summary of the method: as §2
[4] = Retardation factor of the compound in Sprague-Dawley rat urine at 15.6 uCi, ip using hexane-chloroform-acetic acid at 6:3:1 ratio TLC system I; format: physicochemical, organism-based; summary of the method: as §1
[5] = Drug metabolism in Sprague-Dawley rat urine at 15.6 uCi, ip using Et2O TLC system; format: ADME, organism-based; summary of the method: as §1
[6] = Drug excretion in Sprague-Dawley rat assessed as radioactivity in feces at 1.71 uCi, ip measured on day 13; format: ADME, organism-based; summary of the method: as §2
[7] = Drug metabolism in Sprague-Dawley rat urine at 15.6 uCi, ip using hexane-chloroform-acetic acid at 6:3:1 ratio TLC system I; format: ADME, organism-based; summary of the method: as §1
[8] = Drug excretion in Sprague-Dawley rat assessed as radioactivity in urine at 1.71 uCi, ip measured on day 1; format: ADME, organism-based; summary of the method: as §2
[9] = Drug metabolism in Sprague-Dawley rat urine assessed as hydroxylated 2-benzylpyridine at 15.6 uCi, ip by gas chromatography-mass spectrometry; format: ADME, organism-based
Summary of the method: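 Two rats (250 g) dosed ip at 300 mg/kg (15.6 µCi). Urine hydrolysed at pH 5.8, 37°, 72 h with Helix pomatia glucuronidase/arylsulfatase or bovine liver β-glucuronidase. Preparative TLC in system II; the radioactive band at Rf 0.6 extracted into Et2O and silylated (bis(trimethylsilyl)acetamide/triethylamine). GLC on 3% SE-30, fractions counted, radioactive peak sent to MS.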

[10] = Drug excretion in Sprague-Dawley rat assessed as radioactivity in feces at 1.71 uCi, ip measured on day 1

In the case of `CC(O)(c1cccc(Cl)c1)C(c1ccccc1)c1ccccn1` (stereo not given), the Drug metabolism [1] is reported as “metabolite_detected”, the Drug excretion [2] is reported as less than 1% and the Drug excretion [3] is reported as 25%. The Rf [4] was 0.56, the Drug metabolism [5] was “metabolite_detected” and the Drug excretion [6] was less than 1%. The Drug metabolism [7] was “metabolite_notdetected”, the Drug excretion [8] was 5% and the Drug metabolism [9] was “metabolite_detected”. It also gave a Drug excretion [10] of 7%.

Source: ChEMBL document CHEMBL3272023, “Metabolic formation and synthesis of 1-(3-chlorophenyl)-2(4-hydroxyphenyl)-1-methyl-2(2 pyridine)ethanol. A potential hypocholesteremic agent” (J Med Chem, 1976)
